The target of data set [1] is Voltage-gated inwardly rectifying potassium channel KCNH2 (Homo sapiens, UniProt Q12809). The data set can be described thus: Inhibition of human ERG expressed in CHO cells by Qpatch-clamp method. It counts as cell-based.
A short description of data set [2]: Cytotoxicity against HMEC1 measure after 72 hrs by SRB assay. As to conditions: Homo sapiens, HMEC-1, 72 h.
Data set [3] is described as follows: Cytotoxicity against human WI38 cells measure after 72 hrs by SRB assay. In kind it is cell-based. As to conditions: WI-38, 72 h.
The test system of data set [4] is Staphylococcus aureus. Nature of the data set: Sensitization of Staphylococcus aureus Newman to H2O2 assessed as bacterial survival at 1 uM measured after 24 hrs (reference value: 36.2%). It counts as functional.
The target of data set [5] is T1, 4,4'-diapophytoene desaturase (4,4'-diaponeurosporene-forming) (Staphylococcus aureus (strain Newman), UniProt O07855).
T1 sequence (O07855 whole entry): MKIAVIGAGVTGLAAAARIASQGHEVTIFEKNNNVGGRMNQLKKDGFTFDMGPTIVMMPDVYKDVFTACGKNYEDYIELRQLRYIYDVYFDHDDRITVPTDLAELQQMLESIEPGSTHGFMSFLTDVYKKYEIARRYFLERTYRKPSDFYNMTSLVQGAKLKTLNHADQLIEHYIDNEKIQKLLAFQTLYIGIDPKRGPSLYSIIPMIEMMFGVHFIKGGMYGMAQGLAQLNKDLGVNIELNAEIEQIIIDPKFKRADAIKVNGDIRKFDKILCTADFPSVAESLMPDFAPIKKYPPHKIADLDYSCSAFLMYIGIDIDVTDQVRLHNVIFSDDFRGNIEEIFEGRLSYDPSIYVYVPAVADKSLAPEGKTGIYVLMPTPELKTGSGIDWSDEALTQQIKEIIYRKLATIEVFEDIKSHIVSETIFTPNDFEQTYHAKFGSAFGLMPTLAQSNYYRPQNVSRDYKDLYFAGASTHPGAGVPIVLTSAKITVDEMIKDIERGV
The data set can be described thus: Inhibition of Staphylococcus aureus Newman 6His-tagged CrtN expressed in Escherichia coli BL21(DE3) using diapophytoene as substrate assessed as pigment formation after overnight incubation by spectrophotometric method. On the set-up: species or system Staphylococcus aureus subsp. aureus str. Newman. In a few lines:
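Lysate of E. coli BL21(DE3) expressing 6His-CrtN (IPTG 0.5 mM, 16 °C overnight), ~1.41 mg CrtN per reaction, with diapophytoene–phosphatidylcholine emulsion in 0.02 M HEPES pH 7.5 plus FAD. Anaerobic via glucose oxidase 20 U/mL, catalase 20000 U/mL, glucose 2 mM (final). Started with lysate, overnight at 37 °C; triplicate.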

The subject of data set [6] is Staphylococcus aureus. The data set can be described thus: Inhibition of staphyloxanthin pigment formation in methicillin-resistant Staphylococcus aureus USA300 LAC after 48 hrs by spectrophotometric method. It counts as functional, organism-based. In a few lines:
(§1)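 MRSA grown in 4 mL TSB with 40 µL compound (2-fold serial dilutions from 20 mM DMSO stock) at 37 °C for 48 h, triplicate. Cells washed twice in PBS, pigment extracted with methanol, OD450 measured; IC50 from dose-response fit.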

The subject of data set [7] is Staphylococcus aureus. The data set can be described thus: Inhibition of staphyloxanthin pigment formation in methicillin-resistant Staphylococcus aureus Mu50 after 48 hrs by spectrophotometric method. To be noted: Mu50, 48 h. It counts as functional, organism-based. The essentials:
as §1

In data set [8] the test system is Staphylococcus aureus. The data set can be described thus: Suppression in growth of methicillin-resistant Staphylococcus aureus USA300 LAC at 0.2 mM measured after overnight incubation by spectrophotometric method. It counts as organism-based. To be noted: 200 µM. The essentials: (§2)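 Compound from 20 mM DMSO stock diluted in TSB to final 0.2 or 0.05 mM; DMSO growth controls; paraffin overlay. Overnight cultures inoculated to final OD600 ≈ 0.05; incubated at 37 °C overnight with OD600 read every 30 min.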

Data set [9] concerns Staphylococcus aureus. The data set can be described thus: Suppression in growth of methicillin-resistant Staphylococcus aureus Mu50 at 0.05 mM measured after overnight incubation by spectrophotometric method. In kind it is organism-based. To be noted: 50 µM. The essentials:
as §2

For data set [10], the system named is Staphylococcus aureus. Nature of the data set: Suppression in survival of Staphylococcus aureus Newman at 0.2 mM measured after overnight incubation by spectrophotometric method. As to conditions: 200 µM. It counts as ADME, organism-based. In a few lines:
as §2

Data set [11] relates to Staphylococcus aureus. The data set can be described thus: Suppression in survival of methicillin-resistant Staphylococcus aureus USA400 MW2 at 0.05 mM measured after overnight incubation by spectrophotometric method. In kind it is ADME, organism-based. As to conditions: 50 µM. In a few lines: as §2
The subject of data set [12] is Staphylococcus aureus. The data set can be described thus: Suppression in survival of methicillin-resistant Staphylococcus aureus USA300 LAC at 0.2 mM measured after overnight incubation by spectrophotometric method. In kind it is ADME, organism-based. To be noted: 200 µM. The essentials:
as §2

The subject of data set [13] is Staphylococcus aureus. The data set can be described thus: Suppression in survival of methicillin-resistant Staphylococcus aureus Mu50 at 0.05 mM measured after overnight incubation by spectrophotometric method. In kind it is ADME, organism-based. To be noted: 50 µM. In a few lines: as §2
For data set [14], the system named is Staphylococcus aureus. Nature of the data set: Sensitization of Staphylococcus aureus Newman to H2O2 assessed as reduction in bacterial survival at 1 uM measured after 24 hrs relative to control. It counts as functional. In a few lines:
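Strains grown 24 h in TSB with or without inhibitor, washed twice in PBS, then diluted to 4 × 10^6 CFU per 250 µL reaction. H2O2 added to a final 1.5%. Tubes sealed and held 30 min at 37 °C. Reaction stopped with 1000 U/mL catalase. Survivors counted as CFU by serial dilution on TSA plates and compared with untreated (mock) bacteria.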

In data set [15] the test system is Staphylococcus aureus. The data set can be described thus: Antibacterial activity against Staphylococcus aureus USA400 MW2 infected Balb/c mouse assessed as reduction of bacterial survival in kidney at 1.3 mg, ip bid administered for 4.5 days followed by bacterial infection measured after 5 days. It counts as functional, organism-based. In a few lines: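 Female BALB/c mice, 6–8 weeks. Compound in sterile water ip once and every 12 h for 108 h, total 50 or 200 mg/kg; water controls. Infected 12 h after first dose with 4 × 10^7 CFU USA400 MW2 (100 µL). Killed 5 days post infection; liver or kidney CFU counted on TSA after homogenising in PBS/0.1% Triton X-100. n = 13; two-tailed Mann-Whitney.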

For data set [16], the system named is Staphylococcus aureus. The data set can be described thus: Antibacterial activity against Staphylococcus aureus Mu50 infected Balb/c mouse assessed as reduction of bacterial survival in liver at 1.3 mg, ip bid administered for 4.5 days followed by bacterial infection measured after 5 days. In kind it is functional.
Data set [17] concerns Staphylococcus aureus. The data set can be described thus: Antibacterial activity against Staphylococcus aureus Mu50 infected Balb/c mouse assessed as reduction of bacterial survival in kidney at 5.2 mg, ip bid administered for 4.5 days followed by bacterial infection measured after 5 days. In kind it is functional.
In data set [18] the test system is Staphylococcus aureus. Nature of the data set: Antibacterial activity against Staphylococcus aureus Mu50 infected Balb/c mouse assessed as reduction of bacterial survival in kidney at 1.3 mg, ip bid administered for 4.5 days followed by bacterial infection measured after 5 days. In kind it is functional.
A short description of data set [19]: Volume of distribution at steady state in Sprague-Dawley rat at 5 mg/kg, iv administered as single dose. As to conditions: in vivo, read-out: Vdss. In kind it is ADME, organism-based. In a few lines:
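Male SD rats, 3 per group, single iv 5 mg/kg or oral 10 mg/kg. Blood sampled 0.083 (iv only), 0.25, 0.5, 1, 2, 4, 6, 8, 24 h postdose; plasma separated at 4 °C, stored −80 °C, analysed within 1 week. Parameters from plasma concentration-time data; F from dose-normalized AUC, oral vs iv.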

Data set [20] has as its system Nannizzia gypsea. Nature of the data set: Antifungal activity against Microsporum gypseum measured after 7 days by serial dilution method. It counts as functional. The essentials:
(§3)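 Broth serial dilution MIC per NCCLS in RPMI 1640 buffered with 0.165 M MOPS; compounds in DMSO diluted in medium. Dermatophytes incubated at 28 °C, read at 7 days. MIC taken as lowest concentration giving ≥80% growth inhibition versus control (turbidity).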

Data set [21] relates to Trichophyton mentagrophytes. Nature of the data set: Antifungal activity against Trichophyton mentagrophytes measured after 7 days by serial dilution method. It counts as functional. The essentials: as §3

Active and inactive are the calls of the source. The calls are words filed in the database; no cut-off is given here.

Voltage-gated inwardly rectifying potassium channel KCNH2, sequence (Q12809 whole entry): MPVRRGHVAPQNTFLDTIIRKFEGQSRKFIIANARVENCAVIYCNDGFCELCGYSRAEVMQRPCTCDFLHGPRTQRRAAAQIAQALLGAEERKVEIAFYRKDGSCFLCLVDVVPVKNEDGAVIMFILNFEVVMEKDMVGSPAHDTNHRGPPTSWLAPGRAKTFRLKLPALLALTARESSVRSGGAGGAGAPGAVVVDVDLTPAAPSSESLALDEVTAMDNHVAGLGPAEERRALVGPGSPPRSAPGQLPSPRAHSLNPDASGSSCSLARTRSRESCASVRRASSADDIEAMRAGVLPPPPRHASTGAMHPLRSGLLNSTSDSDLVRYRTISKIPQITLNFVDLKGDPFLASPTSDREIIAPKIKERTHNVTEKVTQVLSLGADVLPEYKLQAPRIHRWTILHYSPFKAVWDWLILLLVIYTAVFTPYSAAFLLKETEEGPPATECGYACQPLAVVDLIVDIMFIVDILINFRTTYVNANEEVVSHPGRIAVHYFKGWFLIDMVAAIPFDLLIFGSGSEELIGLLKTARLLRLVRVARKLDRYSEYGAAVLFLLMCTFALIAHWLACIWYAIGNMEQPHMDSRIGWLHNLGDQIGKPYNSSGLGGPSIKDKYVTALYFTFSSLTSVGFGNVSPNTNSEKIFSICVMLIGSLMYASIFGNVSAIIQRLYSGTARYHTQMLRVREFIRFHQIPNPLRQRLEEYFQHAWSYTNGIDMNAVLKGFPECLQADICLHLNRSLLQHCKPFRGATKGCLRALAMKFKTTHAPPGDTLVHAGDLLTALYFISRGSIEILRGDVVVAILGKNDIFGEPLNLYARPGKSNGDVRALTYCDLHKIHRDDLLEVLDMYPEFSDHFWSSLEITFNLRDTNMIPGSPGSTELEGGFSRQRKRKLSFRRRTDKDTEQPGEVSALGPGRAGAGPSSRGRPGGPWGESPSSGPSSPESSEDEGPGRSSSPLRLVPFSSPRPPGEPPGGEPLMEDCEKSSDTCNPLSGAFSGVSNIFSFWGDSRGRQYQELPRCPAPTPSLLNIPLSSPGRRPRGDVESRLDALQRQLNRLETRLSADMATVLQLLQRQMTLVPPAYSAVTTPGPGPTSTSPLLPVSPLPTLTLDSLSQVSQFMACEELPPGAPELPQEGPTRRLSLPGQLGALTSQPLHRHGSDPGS

As for `CN(C/C=C/c1ccc(C(F)(F)F)cc1)Cc1cccc2ccoc12.Cl`, the 50% inhibitory concentration (IC50) in [1] was 3.71 µM; in data set [2] it was 67.1 µM; in data set [3], 47.9 µM; in data set [5], 0.339 µM; in data set [6], 0.00339 µM; in data set [7], 0.00038 µM. For the same compound, in data set [4], the survival at 1 µM stood at 1.2%. For the same compound, the Activity entry in data set [8], in data set [9], in data set [10], in [11], in data set [12] and in data set [13] was “Non-toxic” each time. The Activity in data set [16] was determined as 2.94 deltalog10CFU; in data set [17], 1.11 deltalog10CFU; in data set [18], 0.68 deltalog10CFU. In addition, the “fold change (FC)” value in data set [14] stood at 30. Besides, the result in data set [15] was Active. Further, the Vd in data set [19] is 10.7 L/kg. For the same compound, in [20], the “MIC80 (lowest concentration giving ≥80% growth inhibition)” value came to 32 µg/mL. Also, the “MIC=<80” value in data set [21] was over 64 µg/mL.

The record behind these values is ChEMBL document CHEMBL3813689, “Discovery of Potent Benzofuran-Derived Diapophytoene Desaturase (CrtN) Inhibitors with Enhanced Oral Bioavailability for the Treatment of Methicillin-Resistant Staphylococcus aureus (MRSA) Infections” (J Med Chem, 2016).
